Published values pooled from the literature.
Each line is one published result; the experiments were not run side by side.
Cell line: A549
Read-out: cell growth or viability

Compound	test	conditions	IC50 [µM]
COc1cccc2c1C(=O)c1c(O)c3c(c(O)c1C2=O)C[C@@](O)(C(=O)CO)C[C@@H]3O[C@H]1C[C@H](N)[C@H](O)[C@H](C)O1	MTT	48 h	2.42
COc1cc2ncnc(Nc3ccc(F)c(Cl)c3)c2cc1NC(=O)N/N=C/CN1CCCCC1	MTT	72 h	5.63
COc1ccccc1/C=C/CNCC(O)COc1ccc2ccccc2c1 (centres unmarked)	CCK-8	72 h	17.1
COc1cc(Nc2nccc(-c3cnn4nc(OC)ccc34)n2)cc(C(F)(F)F)c1	ATP luminescence		0.47
O=C(/N=C1\S/C(=C\c2ccc(Cl)cc2)C(=O)N1C1CCCCC1)c1ccc2ccccc2c1		48 h	17.6
CCCc1ccc(OCC(O)CNC/C=C/c2ccccc2OC)cc1 (centres unmarked)	CCK-8	72 h	31.6
COc1cc2ncnc(Nc3ccc(F)c(Cl)c3)c2cc1NC(=O)N/N=C/CN1CCOCC1	MTT	72 h	6.69
Brc1ccc(Nc2nc(NCCc3ccccc3)nc(NCCc3ccccc3)n2)cc1	SRB	72 h	19.7
CCN(CC)CCNC(=O)c1c(C)[nH]c(/C=C2\C(=O)Nc3ccc(F)cc32)c1C		72 h	4.56
Cc1ccc(C)n1-c1ccc(-c2nnc(-c3ccccc3Cl)[nH]2)cc1	MTT	72 h	228
CC(=O)OCCOC(=O)[C@]1(C)CC[C@]2(C)CC[C@]3(C)C4=CC=C5C(=CC(=O)C(O)=C5C)[C@]4(C)CC[C@@]3(C)[C@@H]2C1	MTT	48 h	3.19
O=C1NC(=NCc2cccs2)S/C1=C\c1ccc2ncccc2c1			> 10
CC1=C(O)C(=O)C=C2C1=CC=C1[C@@]2(C)CC[C@@]2(C)[C@@H]3C[C@](C)(C(=O)OCCCO)CC[C@]3(C)CC[C@]12C	MTT	48 h	4.3
COc1cccc(NC(=O)CN2C(=O)/C(=C/c3ccc(F)cc3)SC2=S)c1	MTT		14.4
COc1ccccc1OCCNCC(O)COc1cccc2[nH]c3ccccc3c12 (centres unmarked)	CCK-8	72 h	22.9
O=C(Nc1nnc(-c2cc3ccccc3[nH]2)s1)c1cc2c([nH]c3ccccc32)c(-c2ccccc2)n1	MTT	72 h	3
CC(=O)O[C@H]1C(=O)[C@@]2(C)[C@H]([C@H](OC(=O)c3ccccc3)[C@]3(O)C[C@H](OC(=O)[C@H](O)[C@@H](NC(=O)c4ccccc4)c4ccccc4)C(C)=C1C3(C)C)[C@]1(OC(C)=O)CO[C@@H]1C[C@@H]2O	SRB		0.03
CN(C)CCCn1cccc1/C=N/NC(=O)Nc1cc2c(Nc3ccc(F)c(Cl)c3)ncnc2cc1O[C@H]1CCOC1	MTT	72 h	6.17
COc1c2c(cc3c1OCO3)[C@]13C=C[C@H](OC)C[C@H]1N(C2)C[C@H]3OC(=O)c1cccc(C)c1	WST-1		> 10
COc1c(C)cnc(COc2ccc(NC(=O)Nc3ccc(F)cc3)cc2)c1C	MTT	72 h	13.2
CN1C(=O)/C(=N\NC(=O)c2cc3ccccc3[nH]2)c2ccccc21			4.04

Compound	test	conditions	IC50 [µM]
CC(=O)O[C@H]1C(=O)[C@@]2(C)[C@H]([C@H](OC(=O)c3ccccc3)[C@]3(O)C[C@H](OC(=O)[C@H](O)[C@@H](NC(=O)c4ccccc4)c4ccccc4)C(C)=C1C3(C)C)[C@]1(OC(C)=O)CO[C@@H]1C[C@@H]2O	CCK-8	72 h	0.0206
COCCCOc1ccnc(COc2ccc(NC(=O)Nc3ccc(Cl)c(C(F)(F)F)c3)cc2)c1C	MTT	72 h	6.19
O=[N+]([O-])c1ccc(-c2csc(Nc3ccc4c(O)ncnc4c3)n2)cc1	MTT		17.9
Cn1c(=O)c2c(ncn2Cc2nnc(SCC(=O)Nc3ccccc3)n2-c2ccccc2)n(C)c1=O	MTT		143
COc1ccc(-c2nn(-c3ccc(S(C)(=O)=O)cc3)cc2/C=N/N=c2\[nH]c(-c3ccc(Br)cc3)cs2)cc1	MTT	48 h	14.3
O=c1[nH]cc(F)c(=O)[nH]1	MTT	48 h	37.2
COc1cc(N(C)CCN(C)C)c(NC(=O)/C=C/C(C)C)cc1Nc1nc(N2CCc3sccc3C2)c2sccc2n1	MTT		> 50
O=C(NC(=S)NC1CCCCC1)c1ccc2ccccc2c1		48 h	5.72
COc1nc(OCc2cccc(-c3ccccc3)c2C)ccc1CNCCNC(C)=O	MTT		4.6
Cc1cccc(NC(=O)NNC(=O)c2ccc(Nc3nccc(-c4ccccn4)n3)cc2)c1	MTT		> 40
COCCCOc1ccnc(COc2ccc(NC(=O)Nc3cc(F)cc(F)c3)cc2)c1C	MTT	72 h	44.8
C=C(Cl)C(=O)Nc1cc(Nc2nc(Nc3cnn(C)c3)c3sccc3n2)c(OC)cc1N1CCN(C)CC1	MTT		0.655
CCN(CC)CCn1cccc1/C=N/NC(=O)Nc1cc2c(Nc3ccc(F)c(Cl)c3)ncnc2cc1O[C@H]1CCOC1	MTT	72 h	1.59
COc1ccccc1CCNCC(O)COc1cccc2[nH]c3ccccc3c12 (centres unmarked)	CCK-8	72 h	13.3
C=C(Cl)C(=O)Nc1cc(Nc2nc(N3CCOCC3)c3sccc3n2)c(OC)cc1N(C)CCN(C)C	MTT		0.107
COc1cc2ncnc(Nc3ccc(F)c(Cl)c3)c2cc1NC(=O)N/N=C/CN1CCN(C)CC1	MTT	72 h	6.6
CCC(=O)Nc1cc(Nc2nc(Nc3cnn(C)c3)c3sccc3n2)c(OC)cc1N(C)CCN(C)C	MTT		7.06
COc1c(C)cnc(COc2ccc(NC(=O)Nc3cc(F)cc(F)c3)cc2)c1C	MTT	72 h	10.2
C=CC(=O)Nc1cc(Nc2nc(N3CCc4sccc4C3)c3cccnc3n2)c(OC)cc1N1CCSCC1	MTT		23.9
Cc1ccc(C)n1-c1ccc(-c2nnc(S)s2)cc1	MTT	72 h	223
